Rows were chosen to be rich in hits. Some 2.2% of all compounds tested hit in one or more screens of this group.
VIM-2 inhibitor = inhibitors of Pseudomonas aeruginosa VIM-2 metallo-beta-lactamase | purified VIM-2, nitrocefin hydrolysis, epi-absorbance fluorescence | inhibition, % at 5.6 µM | actives 0.89% (n = 290,000);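 active means inhibition above the mean of all tested compounds plus 3 SD, cutoff set per screening run, cut at about 7.5% in these data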;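 further: red hydrolysis product quenches plate fluorescence so inhibitors raise well fluorescence; 0% = enzyme with DMSO and 100% = DMSO without enzyme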
PvdQ acylase = P. aeruginosa PvdQ acylase inhibition; purified PvdQ acylase, fluorescence plate reader; inhibition, % at 10 µM; actives 0.063% (n = 340,000); AID 488965; in the data active means inhibition above about 30%, passing the limit was not always enough;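 further: 0% = vehicle neutral wells and 100% = reference inhibitor wells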
IMP-1 inhibitor = blocks Pseudomonas aeruginosa IMP-1 metallo-beta-lactamase; actives 0.45% (n = 290,000); purified IMP-1, nitrocefin hydrolysis, epi-absorbance fluorescence; AID 1556; inhibition, % at 5.6 µM;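 active means inhibition above the mean plus 3 SD of all compounds in the same screening run, cut at about 4.5% in these data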;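 further: 0% = IMP-1 with DMSO and 100% = DMSO wells lacking enzyme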
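system = purified recombinant IMP-1 beta-lactamase | amount = 0.2 nM IMP-1, as dispensed | medium = HEPES buffer pH 7.1 with ZnSO4 and Brij 35 | times = 25 °C, 15 min preincubation, 25 min reaction | detection = plate fluorescence quenching by hydrolysis product, ex 480/em 530 nm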
CR mimetic SO = yeast age-related superoxide inhibition as caloric restriction mimetic; S. cerevisiae aged cells, superoxide DHE fluorescence; stronger effect = lower value; superoxide response (% of plate mean), % at 10 µM; actives 0.18% (n = 330,000); AID 2690;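 active means superoxide response under a set limit, about three screen SD below normal, cut at about 65% in these data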;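 further: yeast aged for seven days with compound at 30 °C before DHE staining; 100% = average MFI of all compound-treated wells on the plate with controls excluded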
PHOSPHO1 block = blocks human PHOSPHO1 phosphatase activity; inhibition, % at 13.3 µM; recombinant PHOSPHO1, absorbance phosphatase assay; Q8TCT1; actives 1.1% (n = 290,000); in the data active means inhibition above about 60%
Target sequence (Q8TCT1 whole entry, looked up): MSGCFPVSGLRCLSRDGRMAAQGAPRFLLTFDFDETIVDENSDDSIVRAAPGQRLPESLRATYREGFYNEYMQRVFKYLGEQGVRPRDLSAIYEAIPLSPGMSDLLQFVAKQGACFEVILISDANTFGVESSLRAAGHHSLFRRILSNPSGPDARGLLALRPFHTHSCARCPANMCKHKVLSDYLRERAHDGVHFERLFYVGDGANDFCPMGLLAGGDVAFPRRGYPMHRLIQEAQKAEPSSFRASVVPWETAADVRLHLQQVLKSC
Numbers without * were called inactive; / = no result shown.

SMILES	VIM-2 inhibitor	PvdQ acylase	IMP-1 inhibitor	CR mimetic SO	PHOSPHO1 block
CCCC(=O)Nc1nc(C)c(-c2csc(Nc3cc(OC)ccc3OC)n2)s1	-2	-12	-2	101	89*
CCCCCc1nnc(NC(=O)NS(=O)(=O)c2ccc(C)cc2)s1	-3	-7	-4	101	10
CCc1nn(CC(=O)NCCCN(C)Cc2ccccc2)c(=O)c2cc3sc(C)cc3n12	9.0*	-16	-1	72	28
O=C(NCc1nnc2c3ccccc3c(-c3ccccc3)nn12)c1ccc(Cl)cc1	0	-13	-4	104	5
FC(F)Sc1ccc(N=C2NN=C(c3ccc4c(c3)OCCO4)CS2)cc1	-2	-20	3	110	64*
Cn1c(N)c(C(=O)CSc2nnc(-c3c[nH]c4ccccc34)n2C2CC2)c(=O)[nH]c1=O	/	-10	/	93	/
COc1ccc(S(=O)(=O)N2CCCC2CNC(=O)C(=O)NCc2cccs2)cc1 (configuration not stated)	/	-1	/	91	/
CC1(C)CC(=O)C(Sc2nnc(-c3ccc(NS(C)(=O)=O)cc3)n2Cc2ccco2)C(=O)C1	0	-1	-2	107	96*
Cn1c(=S)[nH]c2ccccc21	-2	-13	-6	103	74*
CCOCCCNC(=O)c1cc2c(=O)[nH]c3ccccc3c2s1	1	-3	-7	96	28
Cc1cc(C2C(=O)CC(=O)CC2c2ccccc2)on1 (configuration not stated)	3	-15	7.7*	101	-8
C=CCn1c(SCC(=O)N(C)C)nc2sc3c(c2c1=O)CCC3	8.4*	-2	-1	120	12
CCn1c(SC)nnc1-c1nn(-c2ccccc2)ccc1=O	0	8	1	105	-50
Cc1cn(CC(=O)NCCN2CCOCC2)c(=O)[nH]c1=O	/	-15	/	/	/
NC(=O)NC(=O)C(c1ccccc1)N1CCN(S(=O)(=O)Cc2ccccc2)CC1 (configuration not stated)	/	5	/	72	/
CC(C)(C)NC(=O)CN(C(=O)CCC(=O)Nc1nccs1)c1cccc(C(F)(F)F)c1	-4	-5	-3	105	60*
COc1ccc(-n2cc(CN3CCCC3)c(-c3cccc(F)c3)n2)cc1	0	6	-1	106	61*
c1ccc(NC2=NCCN2CCCC2CCCCC2)cc1	/	9	/	97	/
CCOc1ccc(C(=O)Nc2nnc(SCC(=O)NCC3CCCO3)s2)cc1OCC (configuration not stated)	-1	-7	-3	102	18
Cc1cccc(/C=N/NC(=O)Cn2nc(C)cc2C)n1	-4	2	-4	87	5
O=c1c2ccccc2nc(-c2ccccc2)n1CCCn1ccnc1	0	-19	-5	98	25
COCc1ccc(C(=O)NC2CCCc3c2cnn3-c2cc(C)cc(C)c2)s1 (configuration not stated)	-1	-5	1	/	31
CC(=O)Oc1cc2oc(=O)c3c(c2cc1Cl)CCC3	9.7*	-9	-5	91	26
OC1=C(O)c2nc3cc(F)ccc3nc21	8.2*	0	-3	90	-1
N#Cc1ccc(-c2ccc(Cl)cc2)nc1SCC(=O)c1cccc(Cl)c1	-2	6	1	86	76*
SMILES	VIM-2 inhibitor	PvdQ acylase	IMP-1 inhibitor	CR mimetic SO	PHOSPHO1 block
CCOC(=O)/C=c1\s/c(=C\c2sccc2C)c(=O)n1CC(=O)NCc1ccc(C)cc1	-2	/	-1	99	38
NC(=S)Nc1cccc2cccnc12	-4	-10	0	99	-92
Clc1ccc2nc(CSc3nnc4ccccn34)cn2c1	-1	-2	0	99	60*
Nc1c(Cl)cc(N=Nc2ccccc2)cc1Cl	/	-9	/	/	/
COc1cccc(-n2c(SCC(=O)Nc3nc4ccccc4s3)nc3ccccc3c2=O)c1	-2	/	-2	102	62*
CCC(C)[C@H](NC(=O)N1CC(=O)Nc2ccccc21)C(=O)N[C@H](Cc1c[nH]c2ccccc12)C(=O)O (some centres not stated)	5	-11	-3	111	-2
CCS(=O)(=O)CCSc1nc2ccccc2s1	-2	-7	-4	89	-10
COc1cc2[nH]c(=O)n(CCC(=O)N3CCC(N4CCCCC4)CC3)c(=O)c2cc1OC	7.8*	-12	-2	108	4
COc1cccc(CNC(=O)CCCc2nnc3n(C)c(=O)c4sccc4n23)c1	0	3	-2	88	-20
O=[N+]([O-])c1cc(S(=O)(=O)C(F)(F)F)ccc1NCC1CCCO1 (configuration not stated)	-3	-9	-3	109	22
O=C(Nc1nncs1)c1cc(S(=O)(=O)N2CCCCC2)ccc1Cl	-1	-14	-2	96	23
Cc1cc2c3c(ccc(C)c3n1)N=CN2c1ccccc1	8.4*	-17	0	101	8
CCC(C)Sc1nc2c(c(=O)[nH]c(=O)n2C)n1Cc1ccc(Cl)cc1 (configuration not stated)	-2	11	-2	109	2
Cc1cc(C)n(-c2ccc(Cl)c(C(=O)Nc3ccc(-c4nnc5n4CCCCC5)cc3)n2)n1	2	-7	0	97	62*
CC(C)n1nc(Cc2cccc3ccccc23)c(C#N)c1N	/	-5	/	95	/
Cc1cc(C(=O)CSc2nncs2)c(C)n1-c1c(C)n(C)n(-c2ccccc2)c1=O	-3	-12	-3	83	50
COc1ccc(NS(=O)(=O)c2cc(-c3nnnn3C)ccc2OC)cc1	-2	-16	-3	91	66*
CC(C)(C)C1=Nn2c(nnc2-c2n[nH]c3c2CCC3)SC1	-2	-4	-2	80	68*
CCCN1CCc2c(sc3nc(SC)n(-c4ccccc4)c(=O)c23)C1	1	-4	0	107	59
CCN1C(=O)[C@H]2[C@@H](c3ccc(-c4ccc(Cl)c(Cl)c4)c(OC)c3)N3CCCC[C@@]3(C(=O)OC)[C@H]2C1=O	/	-12	/	94	/
S=c1[nH]c2ccccc2n2cccc12	8.7*	-15	-3	117	-130
COc1ccc(C(=O)COc2ccccc2C(=O)Nc2ccccc2)cc1	0	-2	-2	110	29
CCn1c(CC(=O)Nc2ccc(C)cc2)nnc1SCC(=O)N1CCOCC1	-4	-13	-3	100	63*
Cc1c(C)c2ccc(OC(C)C(=O)NCCCN3CCOCC3)c(C)c2oc1=O (configuration not stated)	8.6*	3	1	75	24
O=C(CSc1ncn[nH]1)c1ccccc1	1	-24	-2	89	95*
CCCCCC(=O)Nc1nc(C)c(-c2csc(Nc3cc(Cl)ccc3OC)n2)s1	-2	8	-2	104	89*
COc1ccc(CNc2c(C(=O)O)cnc3c2cnn3C)cc1	9.9*	5	-3	101	32
